# From ChEMBL document CHEMBL1131501, “Cytotoxic activities of Mannich bases of chalcones and related compounds” (J Med Chem, 1998)
# Key:
# Format in all cases: functional, cell-based
# P388 = experiment: Inhibition of proliferation of murine P388 cells; conditions: Mus musculus
# L1210 = experiment: Concentration required to inhibit 50% growth of L1210 leukemia cells; conditions: Mus musculus
# Homo sapiens [1] = species: Homo sapiens; experiment: Concentration required to inhibit 50% growth of Human CEM T-lymphocytes cells; conditions: CCRF-CEM
# Homo sapiens [2] = species: Homo sapiens; experiment: Concentration required to inhibit 50% growth of human Molt 4/C8 T-lymphocyte cells; conditions: Molt4/C8
# Tumor Cell line = experiment: Evaluation for cytotoxicity to human tumor cell lines.
# Summary of the method: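 Panel of about 55-60 human tumor lines (leukemia, melanoma, non-small cell lung, colon, CNS, ovarian, renal, prostate, breast) exposed to 10⁻⁸ to 10⁻⁴ M. Growth inhibition was read as intact-cell recovery relative to vehicle control after 48 h.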
Structure (SMILES),IC50 (P388),IC50 (L1210),IC50 (Homo sapiens [1]),IC50 (Homo sapiens [2]),IC50 (Tumor Cell line)
COc1ccc(/C=C/C(=O)c2ccc(OC(=O)/C=C/c3ccccc3)cc2)cc1,10.2 µM,39.5 µM,10.8 µM,27.9 µM,
O=C(/C=C/c1ccc([N+](=O)[O-])cc1)c1ccc(O)cc1,13.1 µM,7.32 µM,2.23 µM,5.94 µM,
COc1ccc(/C=C/C(=O)c2ccc(O)cc2)cc1,8.7 µM,32.2 µM,5.9 µM,27.9 µM,
O=C(/C=C/c1ccccc1Cl)c1ccc(O)cc1,6.85 µM,24.5 µM,13.9 µM,18.2 µM,
O=C(/C=C/c1ccc(O)cc1)c1ccc(Cl)c(Cl)c1,8.53 µM,33.8 µM,20 µM,10.8 µM,
O=C(/C=C/c1ccc(Cl)cc1Cl)c1ccc(O)cc1,7.89 µM,25.2 µM,10.2 µM,13.9 µM,
O=C(/C=C/c1ccc(/C=C/C(=O)c2ccc(O)cc2)cc1)c1ccc(O)cc1,0.564 µM,395 µM,78.6 µM,30.3 µM,93.3 µM
CN(C)Cc1cc(C(=O)/C=C/c2cc(F)ccc2F)cc(CN(C)C)c1O,8.86 µM,15.9 µM,2.91 µM,15.4 µM,
CN(C)Cc1cc(/C=C/C(=O)c2ccc(Br)cc2)cc(CN(C)C)c1O,15.1 µM,32.3 µM,21.9 µM,39.2 µM,
COc1ccc(/C=C/C(=O)c2cc(CN(C)C)c(O)c(CN(C)C)c2)cc1,44.1 µM,25.8 µM,14.8 µM,25.3 µM,29.5 µM
CN(C)Cc1cc(C(=O)/C=C/c2ccccc2)cc(CN(C)C)c1O,29.6 µM,17.7 µM,19.6 µM,20.7 µM,21.9 µM
CN(C)Cc1cc(C(=O)/C=C/c2ccc(C(F)(F)F)cc2)cc(CN(C)C)c1O,3.67 µM,8.14 µM,1.56 µM,8.3 µM,
O=C(/C=C/c1ccccc1)c1cc(CN2CCOCC2)c(O)c(CN2CCOCC2)c1,10.3 µM,15.7 µM,6.11 µM,17.2 µM,14.5 µM
CN(C)Cc1cc(C(=O)/C=C/c2ccccc2Cl)cc(CN(C)C)c1O,13.2 µM,6.84 µM,8.08 µM,7.13 µM,9.55 µM
CN(C)Cc1cc(C(=O)/C=C/c2ccc(/C=C/C(=O)c3cc(CN(C)C)c(O)c(CN(C)C)c3)cc2)cc(CN(C)C)c1O,,,,,26.9 µM
CN(C)Cc1cc(C(=O)/C=C/c2ccc(F)cc2)cc(CN(C)C)c1O,26.9 µM,16.9 µM,13.8 µM,17.2 µM,20 µM
CN(C)Cc1cc(C(=O)/C=C/c2ccc(Br)cc2)cc(CN(C)C)c1O,10.9 µM,7.09 µM,4.78 µM,8.42 µM,6.31 µM
CN(C)Cc1cc(/C=C/C(=O)c2ccc(Cl)c(Cl)c2)cc(CN(C)C)c1O,5.45 µM,9.32 µM,10.4 µM,12.4 µM,
Cc1ccc(/C=C/C(=O)c2cc(CN(C)C)c(O)c(CN(C)C)c2)cc1,30.8 µM,40.1 µM,35.2 µM,40.2 µM,17.8 µM
CN(C)Cc1cc(C(=O)/C=C/c2ccc(Cl)cc2Cl)cc(CN(C)C)c1O,5.44 µM,5.28 µM,4.87 µM,5.74 µM,3.09 µM
CN(C)Cc1cc(C(=O)/C=C/c2ccc(Cl)cc2)cc(CN(C)C)c1O,13.7 µM,8.33 µM,6.48 µM,8.41 µM,10 µM
CN(C)Cc1cc(C(=O)/C=C/c2ccc(O)cc2)cc(CN(C)C)c1O,> 50 µM,54 µM,39.1 µM,44.3 µM,39.8 µM

Structure (SMILES),IC50 (P388),IC50 (L1210),IC50 (Homo sapiens [1]),IC50 (Homo sapiens [2]),IC50 (Tumor Cell line)
CN(C)Cc1cc(C(=O)/C=C/c2c(F)cccc2Cl)cc(CN(C)C)c1O,,8.29 µM,7.74 µM,7.92 µM,9.12 µM
CN(C)Cc1cc(C(=O)/C=C/c2ccc([N+](=O)[O-])cc2)cc(CN(C)C)c1O,17.7 µM,8.73 µM,1.75 µM,4.82 µM,8.91 µM
CN(C)Cc1cc(C(=O)/C=C/c2ccc(Cl)c(Cl)c2)cc(CN(C)C)c1O,5.09 µM,2.49 µM,2.48 µM,6.99 µM,2.35 µM
CN(C)Cc1cc(C(=O)/C=C/c2cccc(Cl)c2)cc(CN(C)C)c1O,8.66 µM,5.96 µM,2.68 µM,5.75 µM,4.68 µM
CN(C)Cc1cc(C(=O)/C=C/c2c(Cl)cccc2Cl)cc(CN(C)C)c1O,5.92 µM,3.83 µM,4.33 µM,5.38 µM,5.88 µM
CN(C)Cc1cc(/C=C/C(=O)c2ccccc2)cc(CN(C)C)c1O,> 50 µM,108 µM,22.1 µM,98 µM,
O=C(/C=C/c1ccc(Br)cc1)c1ccc(O)cc1,16.6 µM,13.2 µM,1.98 µM,6.07 µM,
O=C(/C=C/c1ccc(Cl)cc1)c1ccc(O)cc1,3.67 µM,9.07 µM,3.47 µM,6.91 µM,
O=C(/C=C/C=C/c1ccccc1)c1ccc(O)cc1,8.83 µM,33.8 µM,10 µM,30.8 µM,
O=C(/C=C/c1cccc(Cl)c1)c1ccc(O)cc1,2.82 µM,21.2 µM,5.4 µM,6.8 µM,
O=C(/C=C/c1ccc(Cl)c(Cl)c1)c1ccc(O)cc1,11.7 µM,13.1 µM,1.71 µM,5.66 µM,
O=C(/C=C/c1cc(F)ccc1F)c1ccc(O)cc1,0.864 µM,12.2 µM,3.57 µM,7.88 µM,
O=C(/C=C/c1ccccc1)Oc1ccc(C(=O)/C=C/c2ccc(Cl)cc2)cc1,3.82 µM,265 µM,45.3 µM,220 µM,
Cc1ccc(/C=C/C(=O)c2ccc(O)cc2)cc1,5.51 µM,24.7 µM,11.3 µM,25.4 µM,
O=C(/C=C/c1c(Cl)cccc1Cl)c1ccc(O)cc1,3.17 µM,5.15 µM,1.36 µM,5.15 µM,
O=C(/C=C/c1ccc(C(F)(F)F)cc1)c1ccc(O)cc1,2.49 µM,13 µM,1.88 µM,6.33 µM,
O=C(/C=C/c1ccccc1)Oc1ccc(C(=O)/C=C/c2ccccc2)cc1,4.62 µM,46.5 µM,13.2 µM,39.2 µM,
O=C(/C=C/c1ccc(F)cc1)c1ccc(O)cc1,8.55 µM,15.7 µM,3.3 µM,16.1 µM,
N[C@@H](Cc1ccc(N(CCCl)CCCl)cc1)C(=O)O,,,,,26.3 µM
O=C(/C=C/c1ccccc1)c1ccc(O)cc1 [4'-HYDROXYCHALCONE],3.12 µM,23.5 µM,14.7 µM,13.1 µM,
O=C(/C=C/c1ccc(O)cc1)c1ccccc1 [4-HYDROXYCHALCONE],14.3 µM,37.9 µM,9.31 µM,8.58 µM,
O=C(/C=C/c1ccccc1)c1ccccc1 [CHALCONE],9.63 µM,41.4 µM,12.5 µM,12.7 µM,8.32 µM
